The text below walks through data of ChEMBL document CHEMBL2321713 (Bioorg Med Chem, 2013).

The subject of series [1] is Liver microsomes. Nature of the series: Drug metabolism in human liver microsomes assessed as aromatic ring hydroxylation after 30 mins by LC-UV/MS analysis. The series is classed as ADME, Microsome. Particulars: 0.5 h; call rule not given here. In a few lines: (§1)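 Rat or human liver microsomes (20 mg protein/ml suspension) were added to start reactions after test compound (1 mM stock) in 50 mM Tris-Cl pH 7.4 with MgCl2 was pre-incubated 30 min at 37 °C. Incubation ran 30 min at 37 °C, shaken in air. Reactions were quenched with ice-cold dichloromethane plus internal standards. Metabolites were separated on C18 (acetonitrile/water gradient 40→60%) and identified by positive-mode MS.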

Series [2] concerns Liver microsomes. In words: Drug metabolism in human liver microsomes assessed as C3'-demethylation after 30 mins by LC-UV/MS analysis. Conditions: 0.5 h. The series is classed as ADME, Microsome. In outline:
as §1

Series [3] relates to Liver microsomes. Nature of the series: Drug metabolism in rat liver microsomes assessed as aromatic ring hydroxylation after 30 mins by LC-UV/MS analysis. The series is classed as ADME, Microsome. Conditions: 0.5 h. In a few lines: as §1
In series [4] the test system is Liver microsomes. In words: Drug metabolism in rat liver microsomes assessed as C3'-demethylation after 30 mins by LC-UV/MS analysis. The series is classed as ADME, Microsome. Particulars: 0.5 h. In outline:
as §1

Series [5] relates to Liver microsomes. Nature of the series: Drug metabolism in human liver microsomes assessed as C3-demethylation after 30 mins by LC-UV/MS analysis. The series is classed as ADME, Microsome. Conditions: 0.5 h. In outline: as §1
Series [6] deals with Liver microsomes. Nature of the series: Drug metabolism in rat liver microsomes assessed as C3-demethylation after 30 mins by LC-UV/MS analysis. The series is classed as ADME, Microsome. Particulars: 0.5 h. In outline: as §1
A short description of series [7]: Intrinsic clearance in human liver microsomes after 30 mins by HPLC/MS analysis. In kind it is ADME, Microsome. Conditions: read-out: CLH. In a few lines: (§2)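 Rat or human liver microsomal incubations at 37 °C were analysed for percent parent remaining over incubation time. k is the slope of the linear regression of ln(% remaining) versus time, and t1/2 = 0.693/k. In vitro intrinsic clearance was derived from t1/2 and used to predict hepatic clearance.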

Series [8] is described as follows: Elimination half life in human liver microsomes by HPLC/MS analysis. In kind it is ADME, Microsome. Particulars: read-out: beta t1/2. In outline:
as §2

A short description of series [9]: Elimination half life in rat liver microsomes by HPLC/MS analysis. The series is classed as ADME, Microsome. Particulars: read-out: beta t1/2. In outline:
as §2

Series [10] is described as follows: Intrinsic clearance in rat liver microsomes after 30 mins by HPLC/MS analysis. The series is classed as ADME, Microsome. Conditions: read-out: CLH. In outline:
as §2

Series [11] is filed under the species Homo sapiens. Nature of the series: Selectivity ratio of EC50 for human MT1 receptor to EC50 for human MT2 receptor. In outline: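 Ca2+ mobilization (FLIPR) in CHO clonal lines stably co-expressing hMT1 or hMT2 with chimeric Gα16z25. Cells seeded a day before, loaded with 2 µM Fluo-4 in HBSS (pH 7.5) with 2.5 mM probenecid, 1 h, 37 °C. Fluorescence read 3 min after agonist addition, excitation 488 nm. […] Ratio is MT1 EC50/MT2 EC50.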

Series [12] addresses T1, Melatonin receptor type 1B (Homo sapiens, UniProt P49286).
T1 sequence (P49286 whole entry): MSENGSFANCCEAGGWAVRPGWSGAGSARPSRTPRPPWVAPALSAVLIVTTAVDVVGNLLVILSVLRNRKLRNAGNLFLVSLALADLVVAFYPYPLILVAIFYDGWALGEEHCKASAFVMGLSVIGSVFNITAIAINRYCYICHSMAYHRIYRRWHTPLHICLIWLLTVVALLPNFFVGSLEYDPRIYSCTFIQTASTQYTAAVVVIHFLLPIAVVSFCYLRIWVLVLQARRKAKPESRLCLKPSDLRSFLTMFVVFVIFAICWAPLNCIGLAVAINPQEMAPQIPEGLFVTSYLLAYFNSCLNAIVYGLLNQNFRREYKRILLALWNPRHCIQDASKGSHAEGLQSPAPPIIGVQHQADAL
Nature of the series: Agonist activity at human MT2 receptor expressed in CHO cells coexpressing Galpha protein 16z25 assessed as increase in calcium mobilization measured for 3 mins by FLIPR assay. The series is classed as functional, cell-based. In a few lines:
(§3)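 CHO cells stably expressing human MT1 or MT2 with chimeric Gα16z25 were seeded in growth medium the day before. Fluorescence at 488 nm excitation was followed for 3 min after agonist addition.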

For series [13], the target named is T2, Melatonin receptor type 1A (Homo sapiens, UniProt P48039). Nature of the series: Agonist activity at human MT1 receptor expressed in CHO cells coexpressing Galpha protein 16z25 assessed as increase in calcium mobilization measured for 3 mins by FLIPR assay. The series is classed as functional, cell-based. In outline: as §3
Series [14] is filed under the species Homo sapiens. In words: Selectivity ratio of Ki for human MT1 receptor to Ki for human MT2 receptor. In outline: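 Whole-cell competition binding on CHO cells stably expressing hMT1 or hMT2, 1.5×10^5 cells per tube. Incubated 60 min at 4 °C, then filtered through GF/C and counted. Means of duplicate experiments. Ratio is MT1 Ki/MT2 Ki.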
Series [15] addresses T1, Melatonin receptor type 1B. Nature of the series: Displacement of [3H]melatonin from human MT2 receptor expressed in CHO cells after 60 mins by microbeta scintillation method. In kind it is cell-based.
Series [16] concerns the target T2, Melatonin receptor type 1A. In words: Displacement of [3H]melatonin from human MT1 receptor expressed in CHO cells after 60 mins by microbeta scintillation method. The series is classed as cell-based.

T2 sequence (P48039 whole entry): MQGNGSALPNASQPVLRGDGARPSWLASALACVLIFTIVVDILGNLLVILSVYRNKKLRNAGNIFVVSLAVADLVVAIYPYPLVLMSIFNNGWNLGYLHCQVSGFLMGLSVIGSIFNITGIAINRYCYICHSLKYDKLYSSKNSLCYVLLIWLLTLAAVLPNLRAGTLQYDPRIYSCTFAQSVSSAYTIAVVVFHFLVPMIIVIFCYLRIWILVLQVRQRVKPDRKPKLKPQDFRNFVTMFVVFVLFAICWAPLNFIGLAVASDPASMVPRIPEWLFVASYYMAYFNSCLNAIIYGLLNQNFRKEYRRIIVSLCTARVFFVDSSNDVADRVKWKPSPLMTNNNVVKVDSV

With `CCC(=O)NCCCc1cc(OC)ccc1CCc1cccc(OC)c1`, the Drug metabolism result in the series on Liver microsomes [1], in the series on Liver microsomes [2], in the series with Liver microsomes [3], in the series on Liver microsomes [4], with Liver microsomes [5] and with Liver microsomes [6] was “Active” each time. Besides, the values for the CLint scaled in [7] and in [10] were 367 mL/min/kg and 301 mL/min/kg, respectively. For the same compound, the half-life in [8] worked out at 5.1 min; in series [9], 8.3 min. For the same compound, the Ratio EC50 in the series listed under Homo sapiens [11] worked out at 679. In addition, the concentration giving a half-maximal response (EC50) in [12] came to 0.024 nM; in [13], 16.3 nM. In addition, the Ratio Ki in the series filed under Homo sapiens [14] came to 40. In addition, the values for the Ki in series [15] and in series [16] were 0.55 nM and 22.2 nM, respectively.
On to `CCC(=O)NCCCc1cc(OC)ccc1OCc1cccc(OC)c1`, for which the CLint scaled came to 340 mL/min/kg in series [7] and 262 mL/min/kg in [10]. Besides, the half-life was 5.5 min in series [8] and 9.5 min in series [9]. For the same compound, the Ratio EC50 in the series filed under Homo sapiens [11] is 181. Further, the EC50 in series [12] is 0.05 nM; in series [13] it was 9.03 nM. Moreover, the Ratio Ki in the series filed under Homo sapiens [14] worked out at 417. The Ki was 0.291 nM in series [15] and 121 nM in series [16].
`CCC(=O)NCCCc1cc(OC)ccc1Cc1cccc(OC)c1`: the Drug metabolism result with Liver microsomes [1], in the series on Liver microsomes [2], in the series on Liver microsomes [3], with Liver microsomes [4], in the series on Liver microsomes [5] and with Liver microsomes [6] was “Active” each time. Further, the CLint scaled amounted to 312 mL/min/kg in [7] and 290 mL/min/kg in series [10]. Further, the half-life was found to be 6 min in [8] and 8.6 min in [9]. In addition, in the series filed under Homo sapiens [11], the Ratio EC50 amounted to 171. The EC50 in [12] was 0.24 nM; in series [13] it was 41.6 nM. Moreover, the Ratio Ki in the series filed under Homo sapiens [14] stood at 12. Moreover, the Ki in [15] is 3.39 nM; in [16], 39.5 nM.
Consider `CCC(=O)NCCCc1cc(OC)ccc1C#Cc1cccc(OC)c1`, for which the Drug metabolism result in the series with Liver microsomes [1], with Liver microsomes [2], with Liver microsomes [3], with Liver microsomes [4], in the series on Liver microsomes [5] and in the series with Liver microsomes [6] was “Active” each time. The CLint scaled in series [7] came to 102 mL/min/kg; in series [10] it was 115 mL/min/kg. For the same compound, the values for the half-life in [8] and in series [9] were 18.3 min and 21.7 min, respectively. Also, the Ratio EC50 in the series filed under Homo sapiens [11] is 77. Moreover, the EC50 in series [12] was 0.11 nM; in series [13], 8.38 nM. Also, in the series listed under Homo sapiens [14], the Ratio Ki stood at 527. The Ki turned out to be 0.073 nM in series [15] and 38.2 nM in series [16].
Regarding `CCC(=O)NCCCc1cc(OC)ccc1-c1cccc(OC)c1`, the Drug metabolism entry with Liver microsomes [1], with Liver microsomes [2], in the series on Liver microsomes [3], in the series on Liver microsomes [4], with Liver microsomes [5] and with Liver microsomes [6] was “Active” each time. Moreover, the CLint scaled was 353 mL/min/kg in [7] and 333 mL/min/kg in series [10]. Also, the half-life in series [8] stood at 5.3 min; in series [9], 7.5 min. For the same compound, the Ratio EC50 in the series listed under Homo sapiens [11] came to 14. For the same compound, the EC50 in series [12] was found to be 0.2 nM; in series [13] it was 2.94 nM. Also, the Ratio Ki in the series listed under Homo sapiens [14] was found to be 96. The inhibitory constant (Ki) in series [15] came out at 0.339 nM; in series [16], 32.7 nM.
`COc1ccc2[nH]cc(CCNC(C)=O)c2c1` [MELATONIN]: the CLint scaled in series [7] came out at 25.5 mL/min/kg; in series [10] it was 33.1 mL/min/kg. Moreover, the results for the half-life in [8] and in [9] were 73.2 min and 75.3 min, respectively.
